Measured values taken from ChEMBL document CHEMBL4732112, “Synthesis and in vitro evaluation of novel spiroketopyrazoles as acetyl-CoA carboxylase inhibitors and potential antitumor agents” (Eur J Med Chem, 2021).

Legend:
Acetyl-CoA carboxylase 1 [1] = biological target: T1, Acetyl-CoA carboxylase 1 (Homo sapiens, UniProt Q13085); experiment: Inhibition of recombinant human C-terminal His-tagged ACC1 (1 to 2383 residues) expressed in baculovirus infected Sf9 insect cells at 5 uM preincubated for 15 mins followed by substrate addition and measured after 60 mins by ADP-glo luminescence assay relative to control
Acetyl-CoA carboxylase 1 [2] = biological target: T1, Acetyl-CoA carboxylase 1; experiment: Inhibition of recombinant human C-terminal His-tagged ACC1 (1 to 2383 residues) expressed in baculovirus infected Sf9 insect cells at 0.1 uM preincubated for 15 mins followed by substrate addition and measured after 60 mins by ADP-glo luminescence assay relative to control
Acetyl-CoA carboxylase 1 [3] = biological target: T1, Acetyl-CoA carboxylase 1; experiment: Inhibition of recombinant human C-terminal His-tagged ACC1 (1 to 2383 residues) expressed in baculovirus infected Sf9 insect cells preincubated for 15 mins followed by substrate addition and measured after 60 mins by ADP-glo luminescence assay
Summary of the method: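 Recombinant ACC1 in assay buffer preincubated with inhibitor in DMSO for 15 min at room temperature. Reaction started with substrate mixture and run 60 min at room temperature. Stopped with ADP-Glo reagent for 40 min, then detection reagent for 40 min to convert ADP to ATP, read by luminescence. Mean of two independent experiments.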

A549 = experiment: Antiproliferative activity against human A549 cells assessed as cell growth inhibition after 72 hrs by MTT assay; assay type: functional, cell-based; conditions: A549, 72 h
Summary of the method: (§1)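 HepG2, A549 or MDA-MB-231 cells grown in DMEM with 10% FBS and penicillin/streptomycin at 37 °C, 5% CO2. Seeded at 3×10^3 per well, left 24 h, then exposed to a range of concentrations for 72 h. MTT added for 4 h, formazan dissolved in DMSO, absorbance read at 550 nm. Mean ± SD, n=3.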

HepG2 = experiment: Antiproliferative activity against human HepG2 cells assessed as cell growth inhibition after 72 hrs by MTT assay; assay type: functional, cell-based; conditions: HepG2, 72 h; summary of the method: as §1
MDA-MB-231 = experiment: Antiproliferative activity against human MDA-MB-231 cells assessed as cell growth inhibition after 72 hrs by MTT assay; assay type: functional, cell-based; conditions: MDA-MB-231, 72 h; summary of the method: as §1
[4] = Cytotoxicity against HUVEC assessed as cell viability at 100 uM after 72 hrs by MTT assay relative to control; assay type: cell-based; conditions: human, HUVEC cells, read-out: Activity
Summary of the method: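 HUVEC kept in RPMI 1640 with 10% FBS at 37 °C, 5% CO2. Seeded at 3×10^3 per well and treated at 100 µM for 72 h after 24 h attachment. Viability by MTT with absorbance at 550 nm, as percent of control. Mean ± SD, n=3.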

Row | Compound | inhibition (Acetyl-CoA carboxylase 1 [1]) [%] | inhibition (Acetyl-CoA carboxylase 1 [2]) [%] | IC50 (Acetyl-CoA carboxylase 1 [3]) [µM] | IC50 (A549) [µM] | IC50 (HepG2) [µM] | IC50 (MDA-MB-231) [µM] | viability at 72 h, 100 µM [4] [%]
1 | CC(C)(C)n1cc2c(n1)C(=O)CC1(CCN(C(=O)c3cc(-c4ccccc4)nc4ccccc34)CC1)O2 | 101 | 90.5 | 0.006 | 1.94 | 2.11 | > 10 | 97.3
2 | COc1cc(C(=O)N2CCC3(CC2)CC(=O)c2nn(C(C)(C)C)cc2O3)c2ccccc2n1 | 93.8 | 36.7 | > 0.1 | > 10 | > 10 | > 10 | 98.6
3 | CC(C)(C)n1cc2c(n1)C(=O)CC1(CCN(C(=O)c3cc(N4CCOCC4)nc4ccccc34)CC1)O2 | 97.7 | 56.9 | > 0.02 | > 10 | 4.57 | 3.18 | 34.4
4 | CC(C)(C)n1cc2c(n1)C(=O)CC1(CCN(C(=O)c3cc(-c4ccc(N)cc4)nc4ccccc34)CC1)O2 | 101 | 94.1 | 0.00129 | 0.97 | 0.63 | 4.96 | 84.8
5 | Cc1ccc(-c2cc(C(=O)N3CCC4(CC3)CC(=O)c3nn(C(C)(C)C)cc3O4)c3ccccc3n2)cc1 | 101 | 93.8 | 0.00222 | 5.3 | 1.44 | > 10 | 49.6
6 | COc1cccc2c1C(=O)c1c(O)c3c(c(O)c1C2=O)C[C@@](O)(C(=O)CO)C[C@@H]3O[C@H]1C[C@H](N)[C@H](O)[C@H](C)O1 [DOXORUBICIN] | – | – | – | 0.59 | 0.69 | – | 14.4
7 | CC(C)(C)n1cc2c(n1)C(=O)CC1(CCN(C(=O)c3cc(-c4ccc(Cl)cc4)nc4ccccc34)CC1)O2 | 104 | 93.2 | 0.00609 | 2.33 | 0.63 | > 10 | 87.3
8 | COc1ccc(-c2cc(C(=O)N3CCC4(CC3)CC(=O)c3nn(C(C)(C)C)cc3O4)c3ccccc3n2)cc1 | 101 | 94.8 | 0.00318 | 3.74 | 2.78 | > 10 | 102
9 | CC(C)(C)n1cc2c(n1)C(=O)CC1(CCN(C(=O)c3cc(Cl)nc4ccccc34)CC1)O2 | 96.7 | 59.1 | > 0.02 | 7.17 | 4.72 | 9.22 | 99.3
10 | Cc1cc(C(=O)N2CCC3(CC2)CC(=O)c2nn(C(C)(C)C)cc2O3)c2ccccc2n1 | 93.6 | 55 | > 0.02 | > 10 | 9.48 | 4.86 | 101
11 | COc1ccccc1[C@H](Cn1c(=O)n(C(C)(C)C(=O)O)c(=O)c2c(C)c(-c3ncco3)sc21)OC1CCOCC1 [FIRSOCOSTAT] | – | – | 0.00434 | – | – | – | –
12 | CN1CCN(c2cc(C(=O)N3CCC4(CC3)CC(=O)c3nn(C(C)(C)C)cc3O4)c3ccccc3n2)CC1 | 97.4 | 52.8 | > 0.02 | > 10 | 9.55 | 8.13 | 93.5
